The RNAGym collection of RNA variant scans (doi:10.1126/science.aae0568)
This sample holds only a part of the variants without activity.

B1: tRNA (parent)
chain: GUUCCGUUGGCGUAAUGGUAACGCGUCUCCCUCCUAAGGAGAAGACUGCGGGUUCGAGUCCCGUACGGAACG

Variants of: B1
Assay: yeast fitness relative to wild type (ratio to wild type); higher = fitter; tRNA-Arg(CCU), competitive growth, 37 C, YPD
Outline: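 For this measurement, the tRNA-Arg(CCU) gene was varied by chemical synthesis at a 3% per-site mutation rate across 69 sites, and each variant was placed at the native genomic locus in Saccharomyces cerevisiae. The pooled strains went through a 24-hour competition in YPD at 37°C in six parallel replicates, with amplicons from start and end populations read by 100-nucleotide paired-end sequencing. Darwinian fitness relative to wild type followed from the change in each genotype's frequency. Genotypes needed ≥ 100 starting reads, and estimates < 0.5 were set to 0.5.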

| Variant | yeast fitness |
| --- | --- |
| G18A A21U G68A | ≤ 0.5 |
| G17A U47G G67A A69C | 0.559 |
| G17C G18C C22A G41C A42U U64C | ≤ 0.5 |
| G17A G18A A42C C55U G63C | ≤ 0.5 |
| G17A G25C C29G | ≤ 0.5 |
| G17C A36U G48C U54C C60A U64G | ≤ 0.5 |
| G17A G50A C61A | ≤ 0.5 |
| G17A G18A A20C A21G G50A C55G A69U | 0.642 |
| G17C A37C A40C C61U | ≤ 0.5 |
| G17C U28G U54A C62U A70C | ≤ 0.5 |
| G17C G39C A45U G58C | ≤ 0.5 |
| G17A G56A C66G | ≤ 0.5 |
| G17C G44A G48A | 0.529 |
| G17C A20U C33G | ≤ 0.5 |
| G17C C24G C34U C66U | 0.548 |
| G17C C60G | ≤ 0.5 |
| G17C C60U | 0.597 |
| G17C C34A U59C | 0.542 |
| G17C G44C | 0.58 |
| G17U G67C | 0.798 |
| G17C C34U C61U G67A | ≤ 0.5 |
| G17A U35G G48C G67C | 0.558 |
| G18A A21U | 0.528 |
| G17C A45C G48A U59A A70C | ≤ 0.5 |

| Variant | yeast fitness |
| --- | --- |
| G17U A69C A70G | 0.643 |
| G17C C29U A70U | ≤ 0.5 |
| G17C U26G G39C A40U C61U | ≤ 0.5 |
| G17C U32G C33U G56A G58A | ≤ 0.5 |
| G18A A36G A42U A70C | 0.784 |
| G17C C60A G67A | ≤ 0.5 |
| G17A G56A | 0.878 |
| G17C G44C C66U | ≤ 0.5 |
| G17C A36U G44C | ≤ 0.5 |
| G18A A21C G58C C60U | ≤ 0.5 |
| G17A U19C C24U | 0.75 |
| G17A G18A U26C A42C C55U | ≤ 0.5 |
| G17C C30G U32C C60G G63A A65U C66U | 0.544 |
| G17A G67U | 0.808 |
| G17A G67A | 0.743 |
| G17A G67C | 0.834 |
| G17A U19A C30U A37U G67A | ≤ 0.5 |
| G17C C24A U47A G67C | 0.569 |
| G18A A20U C27G U47A | ≤ 0.5 |
| G17A G23C U64A A65C G67A | ≤ 0.5 |
| G17C U59G | 0.674 |
| G17A U35G U59C | ≤ 0.5 |
| G17C U26C U28C C29G A42C G51A | ≤ 0.5 |
| G17U U28A C29G C33U C34G A42U | ≤ 0.5 |

| Variant | yeast fitness |
| --- | --- |
| G17C A42G C55U | ≤ 0.5 |
| G18A A20G U54A A70G | ≤ 0.5 |
| G17A G25C A40U C66G | ≤ 0.5 |
| G17C C30G | 0.581 |
| G18A A37C A42C C55U | ≤ 0.5 |
| G17C U28A C30A C31A C60G A65G | ≤ 0.5 |
| G17A G18C G39C | 0.588 |
| G17C C27A | 0.674 |
| G17C C27G | 0.558 |
| G17C C27U | 0.617 |
| G17A U19A G23A C31U C34A A43U | ≤ 0.5 |
| G17C U19A C24G U26A C34U A69U | ≤ 0.5 |
| G17C A40U C66G | ≤ 0.5 |
| G17C C31G | 0.634 |
| G17C C46A | 0.609 |
| G17C C46U | 0.686 |
| G17C C24G C46G | 0.519 |
| G17A G25C G39A | ≤ 0.5 |
| G17C C30A C34G A37C U53C G63C | ≤ 0.5 |
| G18A A42G G48C | ≤ 0.5 |
| G17C G18C G51A | ≤ 0.5 |
| G17A U26C C61U A65G G67A | ≤ 0.5 |
| G18A A21C A37C C66A | 0.695 |
| G17C C29A C46U | 0.867 |

| Variant | yeast fitness |
| --- | --- |
| G17C C49G C61A | ≤ 0.5 |
| G17C G52A G56A A65U A70G | ≤ 0.5 |
| G17C A20C G39A | 0.528 |
| G17C G63A | 0.674 |
| G18A A45C C49U C62G C66U | ≤ 0.5 |
| G17C C22G U26C U47A C66U | ≤ 0.5 |
| G18A A37U G68C | 0.579 |
| G17C G18C C22A C60A | 0.529 |
| G17A U54C A70G | ≤ 0.5 |
| G17C U19A C49G C66U | ≤ 0.5 |
| G17C G52C | ≤ 0.5 |
| G17C G39C A45G U54A | ≤ 0.5 |
| G17C C24G C46G C66U | ≤ 0.5 |
| G17C G48A C55U | ≤ 0.5 |
| G17C C22A C24G U28C C33A | ≤ 0.5 |
| G17C A21C C34G A37U U47C G68C | ≤ 0.5 |
| G17C C30U A36G G67U A70G | ≤ 0.5 |
| G17C A21G C27U C33G A42U A57G | ≤ 0.5 |
| G17C C34A G50A U53G C60U | ≤ 0.5 |
| G17U C24A C31U | ≤ 0.5 |
| G18A A42C | 0.635 |
| G18A A42U | 0.683 |
| G17A G25C | 0.705 |
| G17C U26A A69C | ≤ 0.5 |

| Variant | yeast fitness |
| --- | --- |
| G17C U26C | 0.698 |
| G17A U26G G51A | ≤ 0.5 |
| G17U G25A G50A G63C | ≤ 0.5 |
| G17A U35G G63A G68C | ≤ 0.5 |
| G17C C30U A40G | 0.686 |
| G17C C31G A42C C66U | ≤ 0.5 |
| G17C C55U G67A G68C | ≤ 0.5 |
| G17C A40G A42U C62U | ≤ 0.5 |
| G17C G68C | 0.614 |
| G17A G38C A70C | ≤ 0.5 |
| G17A U53G | 0.595 |
| G18A A20G A69C | ≤ 0.5 |
| G18A A45U C55A | ≤ 0.5 |
| G17A G52C | 0.65 |
| G17C C31U A37U G41A G48A | ≤ 0.5 |
| G17C C24A U32C U47A G67C | ≤ 0.5 |
| G17A U59A C66U | ≤ 0.5 |
| G18A A20U C22U U28A C33U G44C C60A | ≤ 0.5 |
| G17C C22G C24A | ≤ 0.5 |
| G18A A43C | 0.637 |
| G18A A43G | 0.904 |
| G17C C22U U26C C46A G63A | ≤ 0.5 |
| G17U A21C G25C | 0.541 |
| G18A A37U C61U U64A | ≤ 0.5 |

| Variant | yeast fitness |
| --- | --- |
| G17C G18C G39A A57C | ≤ 0.5 |
| G17A G18C A21U C55U U59A C62A | ≤ 0.5 |
| G17C G25C C29G A36U G39A | ≤ 0.5 |
| G18A A20C C34U A36U G39C A70U | ≤ 0.5 |
| G17C G18C C22A C60A C66U | 0.561 |
| G17A U59A | 0.759 |
| G17C C22G A36C G39A A42G G63C | 0.842 |
| G17A U32C U54C C60G | ≤ 0.5 |
| G17C C24G U28A C30U A65U A69C | 0.571 |
| G17C C55U A69U A70U | ≤ 0.5 |
| G18A A20U C60A | ≤ 0.5 |
| G17C C24G U28A C30U G52A | ≤ 0.5 |
| G17A G48C G56C | 0.575 |
| G17A U32A A43G G67C | ≤ 0.5 |
| G17C A43C | 0.734 |
| G17C U28G G48A | 0.558 |
| G17C U28G U54A | ≤ 0.5 |
| G17C C29U U53A C66A | ≤ 0.5 |
| G17C C33G | 0.534 |
| G17C C33A | ≤ 0.5 |
| G17C C27U A65G | 0.598 |
| G17C G63A C66U | ≤ 0.5 |
| G17C G23C A43U C49A C66U | 0.634 |
| G17C A21C U26A | ≤ 0.5 |

| Variant | yeast fitness |
| --- | --- |
| G17C A42G | 0.528 |
| G17C A42U | 0.703 |
| G17C C22G A65G | 0.6 |
| G17C G25A C49A | ≤ 0.5 |
| G17C G67A | 0.67 |
| G17C U28G C30U C61A A69U | ≤ 0.5 |
| G17C C55G G67A A69C | ≤ 0.5 |
| G18A A20U C29G A37U G48A | ≤ 0.5 |
| G17C G25C A37G | ≤ 0.5 |
| G17A U26C U53G | 0.566 |
| G17C G52C C61A C66G | 0.637 |
| G17A G38A C49A U54A | ≤ 0.5 |
| G17C C55A C60A | 0.716 |
| G17C C29A | 0.544 |
| G17A G44A A70C | ≤ 0.5 |
| G17A U26A C62U | 0.614 |
| G17C G18C A69U | ≤ 0.5 |
| G17C U35C A37G G51C | ≤ 0.5 |
| G17C C27U A36G | 0.714 |
| G17U G38A G68A | ≤ 0.5 |
| G17C G39C C66U A70U | ≤ 0.5 |
| G17U A37G A42U G48C C49U | ≤ 0.5 |
| G17C C24G G38C | ≤ 0.5 |
